Experimental data reported in ChEMBL document CHEMBL4385612, “Novel 15-Lipoxygenase-1 Inhibitor Protects Macrophages from Lipopolysaccharide-Induced Cytotoxicity” (J Med Chem, 2019).
Blank lines part the entries; values can stand above or below the compound they belong to. Activity calls are given as the source filed them. The rule behind the calls is not given here.

Legend:
[1] = target: T1, Polyunsaturated fatty acid lipoxygenase ALOX15 (Mus musculus) (UniProt P39654); assay: Inhibition of 15LOX1 in LPS/IFNgamma-stimulated mouse RAW264.7 cells assessed as down regulation of iNOS gene expression at 5 uM preincubated for 20 hrs followed by LPS/IFNgamma stimulation and measured after 4 hrs by RT-PCR analysis relative to control; format: cell-based
T1 sequence (whole entry): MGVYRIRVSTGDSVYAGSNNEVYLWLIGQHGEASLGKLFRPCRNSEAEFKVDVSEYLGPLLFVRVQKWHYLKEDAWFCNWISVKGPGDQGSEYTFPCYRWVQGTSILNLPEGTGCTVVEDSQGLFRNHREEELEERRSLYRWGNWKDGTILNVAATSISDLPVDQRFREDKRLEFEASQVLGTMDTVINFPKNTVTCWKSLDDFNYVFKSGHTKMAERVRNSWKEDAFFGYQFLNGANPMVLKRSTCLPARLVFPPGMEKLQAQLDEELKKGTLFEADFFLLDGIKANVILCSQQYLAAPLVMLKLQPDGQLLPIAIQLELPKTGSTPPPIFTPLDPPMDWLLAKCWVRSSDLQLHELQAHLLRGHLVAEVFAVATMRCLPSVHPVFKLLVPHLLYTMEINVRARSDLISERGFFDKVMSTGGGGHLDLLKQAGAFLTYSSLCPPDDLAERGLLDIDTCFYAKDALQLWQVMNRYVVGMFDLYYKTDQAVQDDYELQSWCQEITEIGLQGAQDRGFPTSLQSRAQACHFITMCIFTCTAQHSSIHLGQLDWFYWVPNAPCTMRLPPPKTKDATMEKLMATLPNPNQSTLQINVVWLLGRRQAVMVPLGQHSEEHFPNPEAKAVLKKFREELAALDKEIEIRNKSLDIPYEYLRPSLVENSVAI
How it was run: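 RAW 264.7 cells pretreated with compound (0.2, 1, 5 μM) for 20 h, then stimulated with LPS/IFNγ (10 ng/mL each) for 4 h in its presence. Total RNA isolated and integrity checked by 28S/18S ratio. RNA reverse-transcribed, and 10 ng cDNA used per real-time PCR. iNOS expression calculated by 2^–ΔΔCt and normalised to the stimulated positive control. n = 3–4, mean ± SEM.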

RAW264.7 [2] = assay: Protection against LPS-induced cell death in mouse RAW264.7 cells assessed as increase in cell viability at 5 uM measured after 48 hrs by MTS assay relative to control; format: functional
How it was run: (§1)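 RAW 264.7 cells seeded at 5000 per well. Given 100 μg/mL LPS together with compound (0.2, 1, 5 μM) for 48 h. Viability measured by MTS: reagent for 2 h at 37 °C, absorbance at 490 nm. Compared with LPS-only control. n = 3–13, mean ± SEM.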

[3] = Stability in pH 7.4 2-betamercaptoethanol at 25 to 50 uM by UV-spectra analysis; format: physicochemical; details: buffer, pH 7.4, 50 µM
How it was run: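 UV spectrum of compound recorded during incubation with 2-mercaptoethanol at pH 7.4, to follow thiol conjugate addition to the α,β-unsaturated amide.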

[4] = target: T1, Polyunsaturated fatty acid lipoxygenase ALOX15 (Mus musculus); assay: Inhibition of N144 probe binding to 15-LOX in mouse RAW264.7 cells measured after 2 mins by HRP-coupled Western blot analysis; format: cell-based
How it was run: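 Lysates of inhibitor-treated and untreated RAW 264.7 cells exposed to covalent alkene probe N144 for 2 min. Probe then biotinylated by oxidative Heck reaction with a biotinylated phenylboronic acid and detected on blots with streptavidin–HRP. Blots also probed for 15-LOX-1 and β-actin. Band intensities normalised to β-actin. n = 3 independent experiments, mean ± SEM.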

RAW264.7 [5] = assay: Inhibition of LPS/IFNgamma-stimulated lipid peroxidation in mouse RAW264.7 cells at 5 uM after 24 hrs by BODIPY 581/591 C11-staining based FACS assay; format: functional, cell-based
How it was run: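 RAW 264.7 cells, 10 × 10^6 per well, incubated overnight. Then LPS/IFNγ (10 ng/mL each) for 24 h with or without inhibitor at 5 μM. Unstimulated cells served as control. Stained with BODIPY 581/591 C11 for 30 min at 37 °C. Red-to-green fluorescence shift measured by flow cytometry, 488 nm excitation. n = 3, mean ± SEM.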

RAW264.7 [6] = assay: Protection against LPS-induced cell death in mouse RAW264.7 cells assessed as increase in cell viability measured after 48 hrs by MTS assay; format: functional, cell-based; how it was run: as §1
[7] = target: T1, Polyunsaturated fatty acid lipoxygenase ALOX15 (Mus musculus); assay: Inhibition of 15-LOX1 in LPS/IFNgamma-stimulated mouse RAW264.7 cells assessed as reduction in nitric oxide production preincubated for 20 hrs followed by LPS/IFNgamma stimulation and measured after 4 hrs by colorimetric method; format: cell-based
How it was run: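 RAW 264.7 cells stimulated with LPS and IFNγ (10 ng/mL each). Figure legend: compound added at 0.2, 1 and 5 μM for 20 h, then LPS/IFNγ for a further 4 h. Methods describe 2 × 10^6 cells per well and a 24 h incubation at 5 μM. Total nitrate/nitrite measured with a colorimetric kit. Stimulated control set to 100%. n = 3, mean ± SEM.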

[8] = target: T1, Polyunsaturated fatty acid lipoxygenase ALOX15 (Mus musculus); assay: Inhibition of 15LOX1 in mouse RAW blue cells assessed as suppression of LPS/IFNgamma-stimulated NFkappaB activation by measuring reduction in SEAP release at 0.2 to 5 uM preincubated for 20 hrs followed by LPS/IFNgamma-stimulation and measured after 4 hrs by quanti blue reagent-based reporter gene assay; format: cell-based
How it was run: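 RAW-Blue cells (RAW 264.7 carrying an NF-κB–SEAP reporter, kept with 200 μg/mL Zeocin) seeded at 10 × 10^4 per well the day before. Pretreated with compound (0.2, 1, 5 μM) for 20 h, then LPS and IFNγ (10 ng/mL each) added for 4 h. Secreted SEAP read with QuantiBlue after 2 h at 37 °C, absorbance 635–655 nm. n = 8–16, mean ± SEM.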

[9] = target: T2, Polyunsaturated fatty acid lipoxygenase ALOX15 (Homo sapiens, UniProt P16050); assay: Inhibition of human recombinant N-terminal His6-tagged 15-LOX1 expressed in Escherichia coli BL21(DE3) using linoleic acid as substrate preincubated for 10 mins followed by substrate addition by UV absorption analysis
T2 sequence (P16050 whole entry): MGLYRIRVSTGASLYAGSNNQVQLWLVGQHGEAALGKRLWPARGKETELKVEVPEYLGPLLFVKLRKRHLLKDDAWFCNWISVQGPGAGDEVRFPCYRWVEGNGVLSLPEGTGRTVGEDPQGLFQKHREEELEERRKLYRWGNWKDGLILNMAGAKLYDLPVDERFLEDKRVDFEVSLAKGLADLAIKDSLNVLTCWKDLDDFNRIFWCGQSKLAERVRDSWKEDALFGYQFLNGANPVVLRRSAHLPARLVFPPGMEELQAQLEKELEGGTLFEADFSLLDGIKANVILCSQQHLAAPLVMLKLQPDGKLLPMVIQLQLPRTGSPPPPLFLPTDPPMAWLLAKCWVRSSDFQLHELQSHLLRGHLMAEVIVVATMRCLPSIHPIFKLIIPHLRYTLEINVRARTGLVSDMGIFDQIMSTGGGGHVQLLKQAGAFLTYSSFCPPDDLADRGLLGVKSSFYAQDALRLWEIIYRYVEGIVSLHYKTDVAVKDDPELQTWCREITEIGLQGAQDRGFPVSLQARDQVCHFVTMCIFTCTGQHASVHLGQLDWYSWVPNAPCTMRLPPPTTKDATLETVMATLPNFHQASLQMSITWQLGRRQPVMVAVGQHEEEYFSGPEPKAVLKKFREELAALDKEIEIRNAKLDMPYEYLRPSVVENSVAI

SMILES: CCOC(=O)c1[nH]c2cc(Cl)ccc2c1/C=C/C(=O)NCc1ccccc1OC
- inhibition [1]: 50%
- Activity (RAW264.7 [2]): 20%
- Stability [3]: Stable
- inhibition [4]: Active
- inhibition (RAW264.7 [5]): Active
- Activity (RAW264.7 [6]): Dose-dependent effect
- inhibition [7]: Dose-dependent effect
- inhibition [8]: Active

SMILES: CCOC(=O)c1[nH]c2cc(Cl)ccc2c1C(=O)C[C@@H](C)CCCC(C)C
- Activity (RAW264.7 [2]): Active

SMILES: CC(c1cc2ccccc2s1)N(O)C(N)=O (centres undefined)
- Activity (RAW264.7 [2]): Active
- inhibition (RAW264.7 [5]): Active

SMILES: c1ccc2c(c1)SCc1c-2[nH]c2ccccc12
- inhibition (RAW264.7 [5]): Active

SMILES: O=C(NC1CC1)c1cc2ccc(Cl)cc2[nH]1
- IC50 [9]: > 20 µM

Second part, the compound after the results:

- IC50 [9]: > 20 µM
SMILES: CCOC(=O)c1[nH]c2cc(Cl)ccc2c1/C=C/C(=O)NCCc1ccccc1

- IC50 [9]: > 20 µM
SMILES: CCCNC(=O)c1[nH]c2cc(Cl)ccc2c1C(=O)C[C@@H](C)CCCC(C)C

- IC50 [9]: > 20 µM
SMILES: CCCNC(=O)c1c(C(=O)OCC)[nH]c2cc(Cl)ccc12

- IC50 [9]: > 20 µM
SMILES: CCCNC(=O)c1[nH]c2cc(Cl)ccc2c1C(=O)C[C@H](C)CCCC(C)C

- IC50 [9]: > 20 µM
SMILES: CCCNC(=O)c1[nH]c2cc(Cl)ccc2c1/C=C/C(=O)NCc1ccccc1OC

- IC50 [9]: > 20 µM
SMILES: CCCNC(=O)c1[nH]c2cc(Cl)ccc2c1CN(C)C
